What was measured:
[1] = target: T1, GABA-A receptor; alpha-1/beta-3/gamma-2 (Homo sapiens) (UniProt P14867+P18507+P28472); assay: Modulation of recombinant GABA alpha1beta3gamma2 receptor (unknown origin) expressed in Xenopus laevis oocytes assessed as change in GABA-induced EC(3 to 6) current at 10 uM by two-electrode voltage clamp assay; type: cell-based
In short: (§1)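 Xenopus laevis oocytes expressing α1, α2, α3 or α5 β3γ2 GABAARs were recorded by two-electrode voltage clamp. Modulation of the GABA EC3-6 current (taken as 100%) was tested at 100 nM, 1 μM and 10 μM in the same cells. Values are mean ± SEM, n = 3–4.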

[2] = target: T1, GABA-A receptor; alpha-1/beta-3/gamma-2 (Homo sapiens); assay: Modulation of recombinant GABA alpha1beta3gamma2 receptor (unknown origin) expressed in Xenopus laevis oocytes assessed as change in GABA-induced EC(3 to 6) current at 1 uM by two-electrode voltage clamp assay; type: cell-based; in short: as §1
[3] = target: T2, GABA-A receptor; alpha-3/beta-3/gamma-2 (Homo sapiens) (UniProt P18507+P28472+P34903); assay: Modulation of recombinant GABA alpha3beta3gamma2 receptor (unknown origin) expressed in Xenopus laevis oocytes assessed as change in GABA-induced EC(3 to 6) current at 1 uM by two-electrode voltage clamp assay; type: cell-based; in short: as §1
[4] = Clearance in femoral artery/vein cannulated Sprague-Dawley rat at 1 mg/kg, iv administered […] as single dose by LC-MS/MS analysis; type: ADME, organism-based; settings: in vivo
In short: (§2)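 Male Sprague-Dawley rats (n = 3 per time point) were dosed 1 mg/kg i.v. or 10 mg/kg i.p. Plasma concentrations were measured at set time points. Clearance, Vdss and T½ came from the i.v. arm, and AUC, Cmax and Tmax from the i.p. arm.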

[5] = Cmax in femoral artery/vein cannulated Sprague-Dawley rat at 10 mg/kg, ip administered […] as single dose by LC-MS/MS analysis; type: ADME, organism-based; design: dose 10 mg/kg, route intraperitoneal; settings: in vivo; in short: as §2
Liver [6] = assay: Metabolic stability in rat liver microsomes assessed as compound remaining at 4 uM measured after 30 mins in presence of NADPH by LC-MS/MS analysis; type: ADME, microsome; settings: 0.5 h
In short: (§3)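 Human, mouse or rat liver microsomes were incubated with compound at 4 μM final for 30 min at 37 °C (n = 1). Percent of parent remaining was quantified by LC-MS/MS.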

[7] = target: GABA-A receptor; alpha-2/beta-3/gamma-2 (Homo sapiens) (UniProt P18507+P28472+P47869); assay: Modulation of recombinant GABA alpha2beta3gamma2 receptor (unknown origin) expressed in Xenopus laevis oocytes assessed as change in GABA-induced EC(3 to 6) current at 10 uM by two-electrode voltage clamp assay; type: cell-based; in short: as §1
Rattus norvegicus = assay: Anxiolytic like activity in water-deprived Sprague-Dawley rat assessed as increase in water drinking time during punished period at 30 mg/kg, po administered 30 prior to testing by Vogel conflict test relative to vehicle control; type: functional
In short: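 Water-deprived male Sprague-Dawley rats (n = 6–8) drank during unpunished and punished periods, with licking suppressed by mild shock in punished periods. Compounds were given 30 min before testing. Analysis was ANOVA with Dunnett's test.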

[8] = Cytotoxicity against HEK293T cells assessed as viable cells measured after 18 hrs by CellTiter-Glo assay; type: cell-based, HEK-293T; settings: human, read-out: LD50
In short: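 HEK293T cells were exposed to compound for 18 h (n = 4). Viable cells were quantified with CellTiter-Glo, and LD50 was derived.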

[9] = target: T2, GABA-A receptor; alpha-3/beta-3/gamma-2 (Homo sapiens); assay: Modulation of recombinant GABA alpha3beta3gamma2 receptor (unknown origin) expressed in Xenopus laevis oocytes assessed as change in GABA-induced EC(3 to 6) current at 10 uM by two-electrode voltage clamp assay; type: cell-based; in short: as §1
Liver [10] = assay: Metabolic stability in human liver microsomes assessed as compound remaining at 4 uM measured after 30 mins in presence of NADPH by LC-MS/MS analysis; type: ADME, microsome; settings: 0.5 h; in short: as §3

Which Activity [1] does the source give for C#Cc1ccc2c(c1)C(c1ccccn1)=NCc1c(-c3cnco3)ncn1-2 here?
The Activity was 232%.

And the Activity [2]?
Its Activity is 155%.

What about the Activity [3] of the same compound?
The Activity was 188%.

And the clearance [4]?
Its clearance is 21.7 mL/min/kg.

And the Cmax [5]?
The Cmax was 3.09 µM.

What about the Stability (Liver [6]) of the same compound?
The Stability was 90%.

What about the Activity [7] of the same compound?
The Activity was 258%.

And the Activity (Rattus norvegicus)?
Its Activity is 220%.

What about the CC50 at 18 h [8] of the same compound?
Its CC50 at 18 h is > 100 µM.

What about the Activity [9] of the same compound?
Its Activity is 332%.

What about the Stability (Liver [10]) of the same compound?
The Stability was 91%.
